The full list was thinned out, with hits kept by preference.
UPR XBP1 act: activators of adaptive XBP1 UPR arm, primary screen, cell-based, CHO-XBP1 luciferase reporter, luminescence, uHTS; actives 0.33% (n = 330,000); activation, % at 20 µM; IRE1-XBP1 UPR activation; percent of tunicamycin response, DMSO as zero;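 active means versus positive control, 20 µM dose yields 30% or more activation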;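 further: 100% = tunicamycin at 10 µg/mL and 0% = DMSO only wells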
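assay system = CHO-XBP1 luciferase reporter cells | amount = 1000 cells/well | buffer or medium = F12 plus 10% FBS | compound dosing = single point, 20 µM final compound, 1% DMSO | incubation = 16-18 h cell attachment at 37 °C, then 6 h compound exposure | detection = Steady-Glo luminescence read | controls = tunicamycin 10 µg/mL and vehicle-only wells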
B2AR ag: beta2AR agonists driving receptor internalization, primary screen, cell-based, FAP fluorogen, flow cytometry. Beta-2 adrenergic receptor (Homo sapiens), P07550. Am2.2-beta2AR cells. response, % (no concentration beside the values). actives 0.43% (n = 340,000). AID 504454, 2011;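 active means response above a set limit, near 3 SD of response in nonfluorescent compounds, cut at about 42% in these data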
VLA-4 inh: inhibition in human VLA-4 binding assay, primary screen, VLA-4 allosteric modulator project, MLPCN library, flow cytometry, VLA-4 expressing cells; ligand binding flow cytometry; inhibition, % (about 7 µM as worked out from the volumes in the protocol); actives 0.2% (n = 330,000); in the data active means inhibition above about 50%
Target sequence (P13612 whole entry, looked up): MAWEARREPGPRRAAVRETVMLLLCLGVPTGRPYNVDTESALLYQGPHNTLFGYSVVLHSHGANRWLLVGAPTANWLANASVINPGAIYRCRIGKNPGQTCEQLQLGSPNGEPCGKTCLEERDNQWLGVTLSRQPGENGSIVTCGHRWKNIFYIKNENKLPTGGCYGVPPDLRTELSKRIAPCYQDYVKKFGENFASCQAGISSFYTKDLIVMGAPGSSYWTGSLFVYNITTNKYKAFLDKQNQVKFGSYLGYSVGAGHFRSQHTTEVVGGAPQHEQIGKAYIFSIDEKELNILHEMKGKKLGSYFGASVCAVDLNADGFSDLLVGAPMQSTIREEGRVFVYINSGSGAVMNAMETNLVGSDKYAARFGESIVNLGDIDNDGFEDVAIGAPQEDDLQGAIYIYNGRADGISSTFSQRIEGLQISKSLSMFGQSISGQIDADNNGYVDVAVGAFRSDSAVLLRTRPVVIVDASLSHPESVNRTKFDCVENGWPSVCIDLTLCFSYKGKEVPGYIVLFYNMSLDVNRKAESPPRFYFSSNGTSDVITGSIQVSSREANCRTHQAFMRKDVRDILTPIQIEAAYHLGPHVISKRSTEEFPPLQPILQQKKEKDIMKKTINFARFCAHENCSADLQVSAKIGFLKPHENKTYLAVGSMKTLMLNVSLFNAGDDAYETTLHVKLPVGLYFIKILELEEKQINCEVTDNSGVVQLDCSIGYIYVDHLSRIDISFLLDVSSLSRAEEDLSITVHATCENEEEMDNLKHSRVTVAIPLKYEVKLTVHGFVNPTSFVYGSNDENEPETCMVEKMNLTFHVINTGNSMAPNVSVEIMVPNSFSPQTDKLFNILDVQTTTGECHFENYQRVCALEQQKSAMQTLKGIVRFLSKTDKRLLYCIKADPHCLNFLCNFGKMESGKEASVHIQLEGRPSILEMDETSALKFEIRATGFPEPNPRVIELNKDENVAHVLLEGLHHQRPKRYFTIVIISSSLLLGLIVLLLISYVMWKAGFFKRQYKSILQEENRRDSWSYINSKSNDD
UPR CHOP act: activators of apoptotic CHOP UPR arm, primary screen, cell-based, CHO-CHOP luciferase reporter, luminescence, uHTS | UPR activation; percent of tunicamycin response over DMSO baseline | activation, % at 10 µM | actives 0.34% (n = 330,000);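 active means at 10 µM dose, activation of 40% or more, normalized to positive control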;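 further: 100% = tunicamycin at 10 µg/mL and 0% = DMSO alone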
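Assay system: CHO cells with stable CHOP pathway luciferase reporter; Buffer or medium: F12 plus 10% serum; Times: 16-18 h cell attachment, then 6 h compound exposure, 37 °C; Signal: luciferase luminescence; Read-out basis: percent activation relative to tunicamycin control; Control set: tunicamycin high control, DMSO low control.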
CHOP inh: inhibitors of CHOP promoter induction, primary screen, cell-based, unfolded protein response, luciferase reporter; CHO-K1 CHOP-promoter luciferase, tunicamycin-induced, 15-18 h; actives 3.8% (n = 220,000); inhibition, % at 10 µM; AID 2732, 2010;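 active means compounds that reduced the stress-induced luciferase reporter signal by more than about 70% of percent inhibition, limit read from the data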;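 further: 0% = tunicamycin plus vehicle and 100% = wells without tunicamycin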
CHOP UPR conf: activators of apoptotic CHOP UPR arm, confirmation, cell-based, CHO-CHOP luciferase reporter, single concentration; actives 64% (n = 1,000); shares compounds with UPR CHOP act; CHO-CHOP cells, CHOP-luciferase reporter luminescence; percent of tunicamycin response, DMSO as zero; activation, % at 10 µM; in the data active means activation above about 33%;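 further: 0% = DMSO wells and 100% = tunicamycin 10 µg/mL wells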
Numbers without * were called inactive; x = no result shown.

SMILES | UPR XBP1 act | B2AR ag | VLA-4 inh | UPR CHOP act | CHOP inh | CHOP UPR conf
Oc1c(C(c2ccccc2Cl)N2CCCC2)ccc2cccnc12 (stereo not drawn) | 25 | 11 | 7 | 106* | 102* | 132*
O=C(O)CCC(=O)N1CCCC1C(=O)O (stereo not drawn) | x | x | x | x | -19 | x
c1ccc(CNc2nc(-c3ccccn3)nc3ccccc23)cc1 | 13 | 1 | 1 | 40* | x | 15
O=C(O)c1ccc(N=NNc2cccc([N+](=O)[O-])c2)cc1 | 0 | 13 | 11 | 3 | 6 | x
CC1CCC2(CC1)NC(=O)N(NC(=O)c1cccc(N(C)C)c1)C2=O (stereo not drawn) | -1 | -3 | 18 | 1 | x | x
CCOC(=O)CSc1cccc2cccnc12 | 5 | 11 | 0 | 231* | 2 | 202*
O=C(COc1ccc2ccccc2c1Br)N1CCCCC1 | -2 | -8 | -8 | 5 | x | x
C/C(CC1CC2=C(CC1(C)C)C(C)(C)CCC2)=N\NC(N)=S (stereo not drawn) | 25 | 16 | -2 | 57* | -62 | 27
O=C(Oc1ccccc1/C=C\C(=O)c1cc2ccccc2o1)c1ccccc1 | 27 | -7 | -11 | 73* | -37 | 244*
CCc1ccccc1NC(=S)N=Nc1c(O)n(C)c2ccc(S(=O)(=O)N3CCOCC3)cc12 | 0 | 9 | -28 | 51* | -69 | 53*
COc1cc(-c2ccc3oc(-c4cccc(C)c4)c(C#CC4(O)CCCCC4)c3c2)cc(OC)c1OC | 2 | 15 | -39 | 1 | x | x
CC(C)CCNc1nc(-c2ccco2)c2c(c1C#N)CCCC2 | -3 | 8 | 5 | -2 | 29 | x
CCOC(=O)c1c(C)oc2c1c(C(c1cccnc1)N1CCCCC1)c(O)c1ccccc12 (stereo not drawn) | 11 | 21 | -8 | 114* | 17 | 182*
COc1cc(SC)ccc1C(=O)OCC(=O)N1CCN(C(C)=O)CC1 | 0 | -5 | 6 | 0 | x | x
CC(=O)N(C1CC(C)C(C#N)(C#N)C1(C#N)C#N)N(C)C (stereo not drawn) | -7 | 23 | 38 | 72* | 92* | -9
CCc1ccc(-c2ccc(SCC(=O)NCC3CCCO3)nn2)cc1 (stereo not drawn) | 2 | 8 | -3 | 3 | -10 | x
O=C(Nc1ccc2c(c1)OCO2)Nc1ccc2c(c1)OCO2 | 4 | 2 | -7 | 5 | 19 | x
Cc1ccc(-c2nn3c(C)nnc3s2)cc1NC(=O)c1ccc(-c2ccc(Cl)cc2Cl)o1 | 51* | 10 | -1 | 46* | 81* | 35*
CC(C)Cc1nc2oc3c(N4CCN(CCO)CC4)ncnc3c2c2c1CCCC2 | 6 | 10 | -5 | 44* | 57 | -1
O=C(CCl)N1CCN(S(=O)(=O)Cc2ccccc2)CC1 | -8 | -2 | 8 | 13 | x | x
COc1ccc(C(=O)COC(=O)CNC(=O)C2CCCCC2)c(OC)c1 | -2 | -8 | -4 | 4 | 31 | x
CCC(C)Nc1nc(-c2ccccn2)nc2ccccc12 (stereo not drawn) | 11 | -8 | -4 | 47* | x | 21
COC(=O)[C@@]1(Cc2ccc(OC)cc2)[C@H]2c3cc(C(=O)N4CCCC4)n(C[C@H](O)CO)c3C[C@H]2CN1C(=O)c1ccccc1 | 0 | x | 2 | 0 | x | x
O=C(N/N=C/c1ccc(Br)s1)c1cccs1 | 5 | -9 | 17 | 4 | -2 | x
O=C(NC1=C(Nc2ccc(Cl)cc2)C(=O)c2ccccc2C1=O)c1ccccc1 | -2 | -3 | 0 | 5 | -53 | x
SMILES | UPR XBP1 act | B2AR ag | VLA-4 inh | UPR CHOP act | CHOP inh | CHOP UPR conf
Oc1ccc(/C=N/Nc2cc(N3CCCC3)nc(N3CCCC3)n2)cc1O | 18 | 14 | 11 | 126* | 12 | 124*
Cc1[nH]c2ccccc2c1/C=N/n1cnnc1 | 1 | 1 | -2 | 1 | 35 | x
O=S(=O)(c1ccc(S(=O)(=O)N2CCCC3(CCCCC3)C2)cc1)N1CCCCC1 | 20 | 0 | 14 | 52* | 33 | 2
CCOC(=O)c1c(NC(=O)CSc2nnnn2-c2ccc(OC)cc2)sc(C)c1C | 1 | -5 | -2 | 57* | 40 | 1
CCCCCOc1ccc(N2C(=O)CC(N(O)c3ccccc3)C2=O)cc1 (stereo not drawn) | -1 | 14 | -9 | 112* | 38 | 143*
O=C(CSc1nc(-c2ccccc2)cs1)NCCCN1CCCC1=O | 1 | 3 | -4 | 3 | x | x
O=C1C2CCCN2C(=O)N1CCN1CCN(c2cccc(C(F)(F)F)c2)CC1 (stereo not drawn) | x | 7 | x | x | x | x
O=C(/C=C\Nc1ccccn1)c1ccccc1 | -9 | 4 | 7 | -4 | 28 | x
COc1ccccc1N1CCN(/N=C/c2ccc(O)c(O)c2)CC1 | 9 | x | 2 | 184* | -6 | 101*
O=C(NCC(c1ccco1)N1CCc2ccccc21)C(=O)Nc1ccc(F)cc1F (stereo not drawn) | 1 | 16 | 5 | 0 | x | x
C/C(=N\NC(=O)c1ccncc1)c1cccc(NC(=O)c2ccc(Cl)s2)c1 | -2 | -4 | 17 | 1 | x | x
O=C(CSc1ccc2ccccc2c1)NCCc1ccc(O)c(O)c1 | 11 | 3 | 11 | 55* | -113 | 46*
Cc1noc2ncnc(Sc3ccc(Cl)cc3)c12 | -6 | 20 | 6 | 188* | -7 | 118*
COC(=O)c1ccc2c(c1)sc(=NC(=O)CCS(=O)(=O)c1ccccc1)n2C | 1 | 8 | -9 | 1 | x | x
N#Cc1c(N2CCCC(O)C2)nc(N)c2c(N)nc3c(c12)CC(=O)N3C12CC3CC(CC(C3)C1)C2 (stereo not drawn) | 25 | -24 | -11 | 46* | -101 | 20
Oc1[nH]c2ccc(Br)cc2c1N=NC(=S)N1CCOCC1 | 8 | 12 | 28 | 168* | -51 | 102*
Cc1ccc(S(=O)(=O)NC2OC(=O)C(Cl)=C2Cl)cc1 (stereo not drawn) | -5 | 9 | 12 | 63* | -78 | 15
COc1ccc(NC(=O)Nc2ccccc2C(N)=O)cc1 | -1 | 6 | 13 | 3 | 5 | x
Cc1cc(C)n(-c2nc(NC(C)(C)C)nc(NC(C)(C)C)n2)n1 | 9 | -2 | 4 | 108* | 78* | 45*
O=C(Oc1oc(-c2ccco2)nc1C=Nc1ccccc1)c1ccco1 | -2 | 14 | -2 | 4 | -20 | x
CCCCCCCCNC(=O)c1ccc(C)cc1 | -2 | x | 12 | -2 | 11 | x
CCOC(=O)c1sc2nc(NC(=O)C3CCCCC3)sc2c1C | -1 | 4 | -14 | 4 | 42 | x

Bioassay records deposited in PubChem by several laboratories.
